Reference: publication PMC6067823 (Organic & biomolecular chemistry, 2018)
Entries after “also recorded” stand apart in the source; their conditions may differ. Each block holds one compound with its values, some of them ahead of it.

Assays:
mouse OR-I7 [1] = biological target: T1, mouse OR-I7 (Mus musculus, UniProt Q9QWU6); test: Hana3A GloSensor cAMP assay, inhibition of response to co-applied 5 µM octanal; type: cell-based; conditions: for Relative antagonist potency within the series, in words: side-by-side comparison, Figs. 3 and 4
T1 sequence (Q9QWU6 1-327): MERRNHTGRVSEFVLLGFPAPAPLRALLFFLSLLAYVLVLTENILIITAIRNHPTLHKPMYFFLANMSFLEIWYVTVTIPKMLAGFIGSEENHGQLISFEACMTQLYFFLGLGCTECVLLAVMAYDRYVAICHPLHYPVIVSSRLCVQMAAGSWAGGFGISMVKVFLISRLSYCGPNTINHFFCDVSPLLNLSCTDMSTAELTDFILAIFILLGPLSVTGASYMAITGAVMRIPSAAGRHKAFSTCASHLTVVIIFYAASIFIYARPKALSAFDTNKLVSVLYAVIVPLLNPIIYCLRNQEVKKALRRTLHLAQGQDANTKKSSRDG

rat OR-I7 = conditions: cited from earlier work; for Function at rodent OR-I7 (agonist or antagonist), in words: rat OR-I7, earlier study; for IC50: read-out: IC50 (antagonist, estimated)
mouse OR-I7 [2] = biological target: T1, mouse OR-I7; test: Hana3A GloSensor cAMP assay, compounds applied alone; type: cell-based; conditions: compound applied alone to Hana3A cells expressing mouse OR-I7
Procedure, shortened: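 Hana3A cells were co-transfected with Rho-tagged mouse OR-I7 (80 ng/well), RTP1S, M3-R and pGloSensor-22F (10 ng/well each). At 18–24 h they were loaded with 2% GloSensor reagent for 2 h. Test compound was applied alone over a concentration range, and luminescence was read every 90 s for 24 min. Signal at 3–7.5 min was summed, baselined and normalized to octanal. Six replicates per plate, mean ± SEM.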

rat ORs = conditions: cited from earlier work

Structure (SMILES): O=CCC1CCCCC1 [Compound 2, cyclohexylethanal]
Function at rodent OR-I7 (agonist or antagonist), in words (rat OR-I7): antagonists
IC50 (rat OR-I7; rat OR-I7): 37 µM
Response to octanal with co-applied compound (antagonism), in words (mouse OR-I7 [1]; increasing concentrations co-applied with constant 5 µM octanal): reduced in a dose-dependent manner
Activation of mouse OR-I7 (agonist activity), in words (mouse OR-I7 [2]): not a mouse OR-I7 agonist

Structure (SMILES): CCC1CCC(CC=O)CC1 (stereo not shown) [Compound 4, (4-ethylcyclohexyl)ethanal]
Function at rodent OR-I7 (agonist or antagonist), in words (rat OR-I7): agonists

Structure (SMILES): CC(C)=CCC[C@@H](C)CC=O (racemic) [citronellal]
Agonist activity at rat OR-I7 compared with octanal, in words (rat OR-I7; rat OR-I7): almost as good a rat OR-I7 agonist as octanal

Structure (SMILES): CCCCC=O [Compound 3, Pentanal]
Function at rodent OR-I7 (agonist or antagonist), in words (rat OR-I7): weak rat OR-I7 antagonist; also recorded: antagonists
IC50 (rat OR-I7; rat OR-I7): 460 µM

Structure (SMILES): CCC(C)CC=O (stereo not shown) [Compound 5]
Increase in antagonist potency relative to pentanal (mouse OR-I7 [1]; from estimated IC50s, 5 µM octanal, Fig. 3): 5 fold

Structure (SMILES): CCCCCCCC=O [Compound 1, octanal]
Function at rodent OR-I7 (agonist or antagonist), in words (rat OR-I7): agonists
Number of rat ORs activated (rat ORs): 33–55

Structure (SMILES): CCCCCCC=O [heptanal]
Function at rodent OR-I7 (agonist or antagonist), in words (rat OR-I7): regained their ability to function as agonists

Second part, the compound after the results:

Relative antagonist potency within the series, in words (mouse OR-I7 [1]; 5 µM octanal): unfavorable
Structure (SMILES): CC1(CC=O)CCCCC1 [Compound 10]

Relative antagonist potency within the series, in words (mouse OR-I7 [1]; 5 µM octanal): progressively decreased potency
Structure (SMILES): CCC(CC)(CC)CC=O [Compound 8]

Relative antagonist potency within the series, in words (mouse OR-I7 [1]; 5 µM octanal): unfavorable
Structure (SMILES): CCC1(CC=O)CCCCC1 [Compound 11]

Antagonist potency weaker than compound 9 (mouse OR-I7 [1]; from estimated IC50s, 5 µM octanal, Fig. 4): 3 fold
Structure (SMILES): O=CCC12CC3CC(CC(C3)C1)C2 [Compound 12]
